One data set concerns Plasmodium falciparum. Description: Antiplasmodial activity against chloroquine-sensitive ring-stage Plasmodium falciparum 3D7 assessed as [3H]hypoxanthine incorporation after 48 hrs by liquid scintillation counter. The format is functional, organism-based. A digest of the protocol: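 Ring-stage 3D7-infected erythrocytes at 0.5% parasitemia, 2.5% hematocrit, in triplicate wells with serial compound dilutions. After 48 h under standard culture conditions, 0.5 µCi [3H]-hypoxanthine was added per well and culture continued a further 24 h. Harvested cells counted by scintillation. Inhibition was taken against matched 0.5% DMSO controls. IC50 was obtained by linear interpolation, as the mean of two independent triplicate experiments.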

Data set [1] in a line: Cytotoxicity against human NFF assessed as growth inhibition at 100 uM after 3 days by sulforhodamine B assay. The format is cell-based. The settings on record: NFF cells, read-out: GI. A general note: Sulforhodamine B stains cellular protein and so reports cell mass.
Data set [2] is described as follows: Cytotoxicity against human NFF assessed as growth inhibition at 50 uM after 3 days by sulforhodamine B assay. The class given is cell-based. The following applies: NFF cells, read-out: GI.
The next data set deals with NFF. Nature of the data set: Cytotoxicity against human NFF assessed as growth inhibition after 3 days by sulforhodamine B assay. The format is cell-based. The settings on record: 72 h. A digest of the protocol: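 NFF cells were kept in log phase in RPMI 1640 with 10% FCS and 1% streptomycin at 37 °C, 5% CO2. They were seeded at 3000/well and grown 24 h before treatment. Compounds went in as DMSO solutions diluted in medium, with DMSO ≤1% and DMSO-matched controls. After 3 days cells were PBS-washed and fixed in methylated spirits. Total protein was measured by sulforhodamine B, in triplicate across three independent experiments.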

The values that follow come from ChEMBL document CHEMBL1944576, “Synthesis and antiplasmodial evaluation of novel chromeno[2,3-b]chromene derivatives” (Bioorg Med Chem, 2012).

The structures appear in SMILES notation.

What is called IC50 is the concentration at which inhibition is half-maximal. Consider `COc1cccc2c1C[C@@H]1[C@H](/C=C/c3ccc(Br)cc3)c3c(OC)cccc3O[C@]1(c1ccc(Br)cc1)O2`, for which, in the data set on Plasmodium falciparum, the IC50 was 39.8 µM. In addition, the inhibition at 72 h, 100 µM in data set [1] was 38%. In the same order, the values of `COc1cccc2c1C[C@@H]1[C@H](/C=C/c3ccc(Cl)cc3)c3c(OC)cccc3O[C@]1(c1ccc(Cl)cc1)O2` are 8.3 µM and 83.6%.

For the compound `COc1ccc(/C=C/[C@@H]2c3c(OC)cccc3O[C@]3(c4ccc(OC)cc4)Oc4cccc(OC)c4C[C@H]23)cc1`, the IC50 with Plasmodium falciparum was determined as 8.2 µM. Further, the inhibition at 72 h, 100 µM in data set [1] turned out to be 54.6%. In the same order, the values of `COc1cccc2c1C[C@@H]1[C@H](/C=C/c3ccc(C)cc3)c3c(OC)cccc3O[C@]1(c1ccc(C)cc1)O2` are 6.8 µM and 60.1%. On the same counts, the results for `COc1ccc2c(c1)C[C@@H]1[C@H](/C=C/c3ccccc3)c3cc(OC)ccc3O[C@]1(c1ccccc1)O2` are 10.2 µM and 51.4%. With `COc1ccc2c(c1)C[C@@H]1[C@H](/C=C/c3ccc(Br)cc3)c3cc(OC)ccc3O[C@]1(c1ccc(Br)cc1)O2`, the IC50 in the data set with Plasmodium falciparum worked out at 17.2 µM. Further, the inhibition at 72 h, 100 µM in data set [1] was 51%. Take `COc1ccc2c(c1)C[C@@H]1[C@H](/C=C/c3ccc(Cl)cc3)c3cc(OC)ccc3O[C@]1(c1ccc(Cl)cc1)O2`: in the data set with Plasmodium falciparum, the IC50 worked out at 35.6 µM. Besides, in data set [1], the inhibition at 72 h, 100 µM amounted to 40.4%.

With `COc1ccc2c(c1)C[C@@H]1[C@H](/C=C/c3ccc(C)cc3)c3cc(OC)ccc3O[C@]1(c1ccc(C)cc1)O2`, the IC50 with Plasmodium falciparum was 8.9 µM. Moreover, the inhibition at 72 h, 100 µM in data set [1] is 40%.

Take `COc1cccc2c1C[C@@H]1[C@H](/C=C/c3ccccc3)c3c(OC)cccc3O[C@]1(c1ccccc1)O2`: the IC50 in the data set with Plasmodium falciparum is 17.3 µM. Further, the inhibition at 72 h, 100 µM in data set [1] is 48.6%. With `COc1cc(OC)c2c(c1OC)O[C@@H](c1ccccc1)[C@H]1[C@@H]2Oc2c(OC)c(OC)cc(OC)c2[C@@H]1/C=C/c1ccccc1` (relative stereo), the IC50 with Plasmodium falciparum is 3.9 µM. For the same compound, the inhibition at 72 h, 50 µM in data set [2] came out at 46.9%.

On to `CCN(CC)CCCC(C)Nc1ccnc2cc(Cl)ccc12` (stereo unspecified) [CHLOROQUINE], for which, in the data set with NFF, the IC50 was 34 µM.
